Assay [1] deals with T1, B2 bradykinin receptor (Oryctolagus cuniculus, UniProt Q28642).
T1 sequence (Q28642 whole entry): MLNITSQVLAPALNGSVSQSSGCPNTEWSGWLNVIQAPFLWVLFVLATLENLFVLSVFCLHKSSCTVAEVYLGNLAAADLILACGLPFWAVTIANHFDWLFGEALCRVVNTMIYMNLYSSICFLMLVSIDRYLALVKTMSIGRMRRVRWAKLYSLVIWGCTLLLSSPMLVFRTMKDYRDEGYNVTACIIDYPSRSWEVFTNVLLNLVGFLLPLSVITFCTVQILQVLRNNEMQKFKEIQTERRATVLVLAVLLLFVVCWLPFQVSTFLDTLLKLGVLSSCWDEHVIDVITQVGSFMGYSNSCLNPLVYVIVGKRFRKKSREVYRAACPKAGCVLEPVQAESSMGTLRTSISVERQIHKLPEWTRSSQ
Briefly: In vitro antagonistic activity against kinin-induced rabbit jugular vein contraction. The format is functional. Conditions: for Kb: read-out: pA2 (converted). The procedure, abridged: (§1)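 Rabbit jugular vein rings (B2 tissue), reference KCl 60 mM contraction then 45 min rest; antagonist, usually 10-7, 10^-6 and 10^-5 M, incubated 45 min before cumulative bradykinin; one curve per ring; pA2 by Tallarida's method with Schild slope constrained to unity, or pKB from EC50 ratio when activity appeared only at 10^-5 M.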

In assay [2] the target is T2, B2 bradykinin receptor (Oryctolagus cuniculus) (UniProt Q28642).
T2 sequence (whole entry): T1 sequence (Q28642 whole entry)
The assay can be described thus: In vitro antagonistic activity against kinin-induced rabbit jugular vein contraction by bradykinin B2 receptor; in = inactive at 10e-5M. The format is functional. The gist of the method: as §1

Assay [3] has as its target T3, B2 bradykinin receptor (Homo sapiens) (UniProt P30411).
T3 sequence (whole entry): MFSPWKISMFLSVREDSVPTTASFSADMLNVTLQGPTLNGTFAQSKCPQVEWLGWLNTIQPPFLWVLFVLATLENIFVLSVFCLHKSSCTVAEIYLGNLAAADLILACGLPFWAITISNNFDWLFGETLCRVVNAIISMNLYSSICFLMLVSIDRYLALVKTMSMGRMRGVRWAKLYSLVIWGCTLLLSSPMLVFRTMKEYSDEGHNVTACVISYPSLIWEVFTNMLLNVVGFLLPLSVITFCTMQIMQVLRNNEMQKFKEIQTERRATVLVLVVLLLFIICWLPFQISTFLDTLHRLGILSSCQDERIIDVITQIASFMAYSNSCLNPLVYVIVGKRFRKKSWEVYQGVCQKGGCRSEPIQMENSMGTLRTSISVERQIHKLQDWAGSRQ
Briefly: Antagonistic activity against bradykinin B2 receptor as human umbilical vein contraction; in = inactive at 10e-5M. The format is functional, tissue-based. The procedure, abridged:
(§2)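 Endothelium-denuded human umbilical vein rings in Krebs (37 °C, 95% O2/5% CO2, pH 7.40), 2-4 g load, pretreated with indomethacin 5 × 10^-6 M and L-nitroarginine 10^-4 M; antagonist incubated 45 min before a single cumulative bradykinin curve per ring; isometric contraction as % of KCl (60 mM) reference; pKB from KB = [Ant]/(concentration ratio − 1).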

Assay [4] deals with T3, B2 bradykinin receptor (Homo sapiens). Briefly: Antagonistic activity against bradykinin B2 receptor as human umbilical vein contraction. Format: functional, tissue-based. The procedure, abridged:
as §2

Assay [5] concerns the target T2, B2 bradykinin receptor (Oryctolagus cuniculus). The assay can be described thus: In vitro antagonistic activity against kinin-induced rabbit jugular vein contraction by bradykinin B2 receptor; in = inactive at 10e-5M. Format: functional. The gist of the method: as §1

Active and inactive are the calls of the source. No cut-off for these calls is given here. Numbered stars: 1 amine (or outer) side, 2 acyl side, 3 side chain; on linkers, the order of the positions; unused ones are H or OH. Square brackets hold non-standard residues; d marks the D form. Peptide text beside a SMILES is read from it. * marks the point of attachment. ξ: configuration not given here. X1 = NC(N)=NCCC[C@@H](NC(=O)[C@H](Cc1ccccc1)NC(=O)N1CCC[C@H]1C(=O)[C@H](CO)N*)C(=O)O; Pentanoyl(5-guanidino) = NC(N)=NCCCCC(=O)*; Butanoyl(4-guanidino) = N=C(N)NCCCC(=O)*; Oic(3aξ,7aξ) = O=C(O)[C@@H]1CC2CCCCC2N1; NH(CH2)9CO = O=C(CCCCCCCCCN[*:1])[*:2]; Tic = O=C(O)[C@@H]1Cc2ccccc2CN1; 2Thi = N[C@@H](Cc1cccs1)C(=O)O; X2 = N=C(N)NCCCCCC(=O)*; GABA = NCCCC(=O)O

With `NCCCCCCCCCC(=O)N[C@@H](Cc1cccs1)C(=O)N1Cc2ccccc2C[C@H]1C(=O)N1C2CCCCC2C[C@H]1C(=O)N[C@@H](CCCN=C(N)N)C(=O)O` (some centres undefined) ({NH(CH2)9CO}-[2Thi][Tic][Oic(3aξ,7aξ)]R-OH), the Kb in assay [1] was 468 nM.

As usually defined, the pA2 is the negative logarithm of the molar antagonist concentration that doubles the agonist concentration needed for the same response. In assay [1], `NCCCC[C@@H]1NC(=O)[C@H](CCCN=C(N)N)NC(=O)[C@@H]2C[C@@H]3CCCC[C@@H]3N2C(=O)[C@H]2Cc3ccccc3CN2C(=O)[C@H](Cc2cccs2)NC1=O` returned a pA2 of 6.84. Consider `N=C(N)NCCCC(=O)N[C@@H](Cc1cccs1)C(=O)N1Cc2ccccc2C[C@H]1C(=O)N1C2CCCCC2C[C@H]1C(=O)N[C@@H](CCCNC(=N)N)C(=O)O` (some centres undefined) ({Butanoyl(4-guanidino)}-[2Thi][Tic][Oic(3aξ,7aξ)]R-OH), for which the pA2 result in assay [2] was “inactive”. For `N=C(N)NCCC[C@@H]1NC(=O)[C@@H]2CC3CCCCC3N2C(=O)[C@H]2Cc3ccccc3CN2C(=O)[C@H](CO)NC(=O)[C@H](Cc2cccs2)NC(=O)CCCNC1=O` (some centres undefined), the Kb in assay [1] was 45.7 nM. The same measure, in the same setting: in the case of `N=C(N)NCCC[C@@H]1NC(=O)[C@H](CCCNC(=N)N)NC(=O)[C@@H]2CC3CCCCC3N2C(=O)[C@H]2Cc3ccccc3CN2C(=O)[C@H](Cc2cccs2)NC1=O` (some centres undefined) it was 75.9 nM; in that of `CN1CC(=O)N[C@@H](Cc2cccs2)C(=O)N2Cc3ccccc3C[C@@H]2C(=O)N2C3CCCCC3C[C@H]2C(=O)N[C@@H](CCCN=C(N)N)C1=O` (some centres undefined), 219 nM; in that of `C[C@@H]1NC(=O)CNC(=O)[C@H](CCCN=C(N)N)NC(=O)[C@@H]2CC3CCCCC3N2C(=O)[C@H]2Cc3ccccc3CN2C1=O` (some centres undefined), 240 nM. The term pKb denotes the negative decadic logarithm of the Kb, by convention in mol/L. Consider `N=C(N)NCCC[C@@H]1NC(=O)[C@@H]2CC3CCCCC3N2C(=O)[C@H]2Cc3ccccc3CN2C(=O)[C@H](Cc2cccs2)NC(=O)CCCNC1=O` (some centres undefined), for which the Kb in assay [1] is 324 nM. The pKb entry in assay [3] is “inactive”.

On to `NCC(=O)N[C@@H](Cc1cccs1)C(=O)N1Cc2ccccc2C[C@H]1C(=O)N1C2CCCCC2C[C@H]1C(=O)N[C@@H](CCCN=C(N)N)C(=O)O` (some centres undefined) (H-G[2Thi][Tic][Oic(3aξ,7aξ)]R-OH), for which the pA2 result in assay [2] was “inactive”. This compound returned a negative logarithm of the Kb (pKb) in assay [4] of 4.79. For `N=C(N)NCCCCC(=O)N[C@@H](Cc1cccs1)C(=O)N1Cc2ccccc2C[C@H]1C(=O)N1C2CCCCC2C[C@H]1C(=O)N[C@@H](CCCNC(=N)N)C(=O)O` (some centres undefined) ({Pentanoyl(5-guanidino)}-[2Thi][Tic][Oic(3aξ,7aξ)]R-OH), the Kb in assay [1] is 3020 nM. For `NC(N)=NCCC[C@H](NC(=O)[C@@H](Cc1ccccc1)NC(=O)[C@@H](N)CCCN=C(N)N)C(=O)N1CCC[C@H]1C(=O)N1CCC[C@H]1C(=O)NCC(=O)N[C@@H](Cc1ccccc1)C(=O)N[C@@H](CO)C(=O)[C@@H]1CCCN1C(=O)N[C@@H](Cc1ccccc1)C(=O)N[C@H](CCCN=C(N)N)C(=O)O` (H-R[dF]RPPGF-X1), the pKb in assay [4] amounted to 5.16. For the compound `N=C(N)NCCC[C@@H]1NC(=O)[C@@H]2CC3CCCCC3N2C(=O)[C@H]2Cc3ccccc3CN2C(=O)[C@H](CO)NC(=O)[C@H](c2ccccc2)NC(=O)CCCNC1=O` (some centres undefined), the Kb in assay [1] is 537 nM. Take `NCC(=O)N[C@@H](Cc1ccccc1)C(=O)N1Cc2ccccc2C[C@H]1C(=O)N1C2CCCCC2C[C@H]1C(=O)N[C@@H](CCCN=C(N)N)C(=O)O` (some centres undefined) (H-GF[Tic][Oic(3aξ,7aξ)]R-OH): in assay [1], the Kb is 851 nM. Also, the pKb result in assay [3] is “inactive”. For `N=C(N)NCCC[C@@H]1NC(=O)[C@@H]2CC3CCCCC3N2C(=O)[C@H]2Cc3ccccc3CN2C(=O)[C@H](Cc2ccccc2)NC(=O)CNC1=O` (some centres undefined), in assay [1], the Kb is 117 nM. Besides, in assay [4], the pKb worked out at 5.13. The corresponding values for `N=C(N)NCCC[C@@H]1NC(=O)[C@@H]2CC3CCCCC3N2C(=O)[C@H]2Cc3ccccc3CN2C(=O)[C@H](Cc2cccs2)NC(=O)CNC1=O` (some centres undefined) are 40.7 nM and 4.93.

As for `C[C@@H]1NC(=O)[C@H](Cc2c[nH]c3ccccc23)NC(=O)CCCNC(=O)[C@H](CCCN=C(N)N)NC(=O)[C@@H]2CC3CCCCC3N2C(=O)[C@H]2Cc3ccccc3CN2C1=O` (some centres undefined), in assay [1], the Kb was 490 nM. Turning to `NCCCC(=O)N[C@@H](Cc1cccs1)C(=O)N1Cc2ccccc2C[C@H]1C(=O)N1C2CCCCC2C[C@H]1C(=O)N[C@@H](CCCN=C(N)N)C(=O)O` (some centres undefined) (H-[GABA][2Thi][Tic][Oic(3aξ,7aξ)]R-OH), in assay [1], the Kb is 251 nM. The pKb entry in assay [3] is “inactive”. Regarding `NCCCC(=O)N[C@@H](Cc1ccccc1)C(=O)N1Cc2ccccc2C[C@H]1C(=O)N1C2CCCCC2C[C@H]1C(=O)N[C@@H](CCCN=C(N)N)C(=O)O` (some centres undefined) (H-[GABA]F[Tic][Oic(3aξ,7aξ)]R-OH), the Kb in assay [1] is 363 nM. As to `N=C(N)NCCC[C@H](NC(=O)[C@@H]1CC2CCCCC2N1C(=O)[C@@H]1Cc2ccccc2CN1C(=O)[C@H](CO)NC(=O)[C@@H]1Cc2ccccc2CN1)C(=O)O` (some centres undefined) (H-[Tic]S[Tic][Oic(3aξ,7aξ)]R-OH), the pA2 entry in assay [5] is “inactive”. For `NC(N)=NCCC[C@@H]1NC(=O)[C@@H]2CC3CCCCC3N2C(=O)[C@H]2Cc3ccccc3CN2C(=O)[C@H](CO)NC(=O)[C@H](Cc2cccs2)NC(=O)CCNC1=O` (some centres undefined), the Kb in assay [1] was 75.9 nM.

Take `N=C(N)NCCCCCC(=O)N[C@@H](Cc1cccs1)C(=O)N1Cc2ccccc2C[C@H]1C(=O)N1C2CCCCC2C[C@H]1C(=O)N[C@@H](CCCNC(=N)N)C(=O)O` (some centres undefined) (X2-[2Thi][Tic][Oic(3aξ,7aξ)]R-OH): the Kb in assay [1] was 3390 nM. In the case of `C[C@@H]1NC(=O)[C@H](Cc2cccs2)NC(=O)CCCNC(=O)[C@H](CCCN=C(N)N)NC(=O)[C@@H]2CC3CCCCC3N2C(=O)[C@H]2Cc3ccccc3CN2C1=O` (some centres undefined), the Kb in assay [1] was 63.1 nM. Still for that read-out and setting: as for `C[C@@H]1NC(=O)CCCNC(=O)[C@H](CCCN=C(N)N)NC(=O)[C@@H]2CC3CCCCC3N2C(=O)[C@H]2Cc3ccccc3CN2C(=O)[C@H](CO)NC1=O` (some centres undefined), the figure is 309 nM. Regarding `NC(N)=NCCC[C@H](NC(=O)[C@@H]1CC2CCCCC2N1C(=O)[C@@H]1Cc2ccccc2CN1C(=O)[C@H](CO)NC(=O)[C@@H](N)Cc1cccs1)C(=O)O` (some centres undefined) (H-[2Thi]S[Tic][Oic(3aξ,7aξ)]R-OH), in assay [5], the pA2 entry is “inactive”. Turning to `NC(N)=NCCC[C@H](NC(=O)[C@@H]1CC2CCCCC2N1C(=O)[C@@H]1Cc2ccccc2CN1C(=O)[C@H](CO)NC(=O)[C@@H](N)Cc1ccccc1)C(=O)O` (some centres undefined) (H-FS[Tic][Oic(3aξ,7aξ)]R-OH), the Kb in assay [1] is 912 nM. On the same count and under the same terms, in the case of `N=C(N)NCCC[C@@H]1NC(=O)[C@@H]2CC3CCCCC3N2C(=O)[C@H]2Cc3ccccc3CN2C(=O)[C@H](CO)NC(=O)[C@@H]2Cc3ccccc3CN2C(=O)CCCNC1=O` (some centres undefined) it was 437 nM; in that of `NC(N)=NCCC[C@H](NC(=O)[C@@H]1CC2CCCCC2N1C(=O)[C@@H]1Cc2ccccc2CN1C(=O)[C@H](Cc1cccs1)NC(=O)[C@@H](N)CCCN=C(N)N)C(=O)O` (some centres undefined) (H-R[2Thi][Tic][Oic(3aξ,7aξ)]R-OH), 794 nM.

Take `C[C@@H]1NC(=O)[C@@H](Cc2ccccc2)NC(=O)CCCNC(=O)[C@H](CCCN=C(N)N)NC(=O)[C@@H]2CC3CCCCC3N2C(=O)[C@H]2Cc3ccccc3CN2C1=O` (some centres undefined): the pA2 entry in assay [2] is “inactive”.

For the origin of these results see ChEMBL document CHEMBL1129319, “Design and synthesis of new linear and cyclic bradykinin antagonists” (J Med Chem, 1996).
